# In publication PMC9594912 (International Journal of Nanomedicine, 2022):
# Key:
# In vitro drug release = type: physicochemical; settings: PBS (pH 7.4), 24 hours, 37°C
# Procedure, shortened: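 Dialysis bags holding 2 mL of free suspension or liposomes with equal drug content. Immersed in 60 mL PBS pH 7.4, SGF or SIF, each with 0.5% Tween-80, shaken at 37°C, 100 rpm. 1 mL withdrawn at intervals and replaced with fresh medium. Drug quantified by HPLC (C18, methanol:water 80:20, 254 nm). Cumulative release % calculated with sampling correction, then fitted to kinetic models.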
# [1] = tested on: intestinal segments (duodenum, jejunum, ileum and colon); assay: In situ single-pass intestinal perfusion; type: in vivo, rats; settings: 125, 250, 500 μg/mL; taken to indicate passive diffusion
# MRP2 [2] = biological target: MRP2 (Rattus norvegicus, UniProt Q63120); assay: SPIP with MRP2 inhibitor indomethacin; type: in vivo, rats; settings: Indo 200 μmol/L; increase taken to indicate a substrate of MRP2
# Sequence of MRP2 (Rattus norvegicus, UniProt Q63120) (Q63120 whole entry): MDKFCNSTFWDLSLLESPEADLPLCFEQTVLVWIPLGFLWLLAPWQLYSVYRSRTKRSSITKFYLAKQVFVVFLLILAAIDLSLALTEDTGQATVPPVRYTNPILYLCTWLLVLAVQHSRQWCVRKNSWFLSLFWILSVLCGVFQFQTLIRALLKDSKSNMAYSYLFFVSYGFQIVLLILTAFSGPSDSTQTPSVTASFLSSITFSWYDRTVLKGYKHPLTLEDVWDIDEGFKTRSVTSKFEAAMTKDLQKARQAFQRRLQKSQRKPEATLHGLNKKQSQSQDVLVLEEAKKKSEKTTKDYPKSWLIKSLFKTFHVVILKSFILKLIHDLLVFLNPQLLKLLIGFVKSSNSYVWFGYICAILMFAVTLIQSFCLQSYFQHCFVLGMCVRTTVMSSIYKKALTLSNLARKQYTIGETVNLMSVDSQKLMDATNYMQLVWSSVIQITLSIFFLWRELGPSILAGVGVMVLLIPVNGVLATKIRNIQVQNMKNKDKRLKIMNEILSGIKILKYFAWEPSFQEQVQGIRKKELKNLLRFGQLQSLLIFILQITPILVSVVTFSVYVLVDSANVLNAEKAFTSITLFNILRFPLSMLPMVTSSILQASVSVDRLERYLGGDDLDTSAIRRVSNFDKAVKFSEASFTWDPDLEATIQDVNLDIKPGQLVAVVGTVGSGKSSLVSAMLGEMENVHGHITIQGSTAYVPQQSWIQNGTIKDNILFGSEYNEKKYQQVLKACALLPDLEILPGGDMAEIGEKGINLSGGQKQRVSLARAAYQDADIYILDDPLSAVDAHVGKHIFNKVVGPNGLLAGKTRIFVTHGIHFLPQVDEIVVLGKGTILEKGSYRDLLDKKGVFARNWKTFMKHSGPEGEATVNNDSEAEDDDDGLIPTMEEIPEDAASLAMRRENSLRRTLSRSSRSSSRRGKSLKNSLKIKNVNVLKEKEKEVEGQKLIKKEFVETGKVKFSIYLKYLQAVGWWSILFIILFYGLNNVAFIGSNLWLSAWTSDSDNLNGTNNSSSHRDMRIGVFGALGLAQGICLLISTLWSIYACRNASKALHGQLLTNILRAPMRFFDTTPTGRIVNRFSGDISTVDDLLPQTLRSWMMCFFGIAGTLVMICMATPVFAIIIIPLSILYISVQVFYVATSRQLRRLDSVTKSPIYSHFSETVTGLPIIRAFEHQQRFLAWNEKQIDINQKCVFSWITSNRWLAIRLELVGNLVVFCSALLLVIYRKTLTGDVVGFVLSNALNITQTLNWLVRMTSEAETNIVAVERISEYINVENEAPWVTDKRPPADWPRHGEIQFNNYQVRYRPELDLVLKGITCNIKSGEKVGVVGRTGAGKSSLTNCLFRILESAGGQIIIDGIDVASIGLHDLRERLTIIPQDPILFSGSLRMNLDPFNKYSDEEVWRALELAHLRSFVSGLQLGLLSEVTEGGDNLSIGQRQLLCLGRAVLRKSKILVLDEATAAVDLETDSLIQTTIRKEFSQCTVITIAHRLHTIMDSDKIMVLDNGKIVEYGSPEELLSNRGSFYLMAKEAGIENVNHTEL
# BCRP [3] = biological target: T1, BCRP (Rattus norvegicus, UniProt Q80W57); assay: SPIP with BCRP inhibitor reserpine; type: in vivo, rats; settings: Res 50 μmol/L; increase taken to indicate a substrate of BCRP
# T1 sequence (Q80W57 1-657): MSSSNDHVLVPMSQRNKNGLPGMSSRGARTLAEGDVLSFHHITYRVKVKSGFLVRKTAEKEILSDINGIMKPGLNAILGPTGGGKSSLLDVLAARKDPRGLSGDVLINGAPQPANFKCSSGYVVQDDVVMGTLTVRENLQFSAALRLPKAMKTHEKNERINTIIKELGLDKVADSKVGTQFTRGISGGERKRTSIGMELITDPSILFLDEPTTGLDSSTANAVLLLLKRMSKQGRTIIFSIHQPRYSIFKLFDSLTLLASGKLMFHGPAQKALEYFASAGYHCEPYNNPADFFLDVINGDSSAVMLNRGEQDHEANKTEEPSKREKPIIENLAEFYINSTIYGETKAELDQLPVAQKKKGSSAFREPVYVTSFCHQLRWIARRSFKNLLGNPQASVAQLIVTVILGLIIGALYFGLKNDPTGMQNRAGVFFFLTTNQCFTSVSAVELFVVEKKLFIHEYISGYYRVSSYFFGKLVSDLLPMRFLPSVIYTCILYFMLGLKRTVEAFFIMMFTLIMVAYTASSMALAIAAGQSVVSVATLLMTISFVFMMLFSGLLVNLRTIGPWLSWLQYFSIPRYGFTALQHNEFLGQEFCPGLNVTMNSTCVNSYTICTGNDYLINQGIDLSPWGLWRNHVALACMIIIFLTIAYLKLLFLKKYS
# Caco-2 cells = assay: Caco-2 cell viability, MTT assay; type: cell-based, human
# Procedure, shortened: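 Caco-2 cells seeded at 10,000/well in 96-well plates and grown 24 h at 37°C, 5% CO2. Exposed to increasing concentrations of free or liposomal test compound for 4 h, with α-MEM as negative control. Then 0.5% MTT added for 4 h at 37°C, formazan dissolved in DMSO, A490 read. Viability expressed as percent of control.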
# [4] = Transport study in Caco-2 cell monolayer; type: in vitro ADME; settings: human, Caco-2, pH 7.4
# Procedure, shortened: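 Caco-2 cells grown in α-MEM with 20% FBS, 1% NEAA, 4 mM glutamine and pen/strep. Seeded on transwells and cultured 21 days; monolayers with TEER >300 Ω·cm2 used. In pH 7.4 HBSS, free or liposomal test compound (2.5, 5, 10 μg/mL) added apically (A→B) or basolaterally (B→A). Receiver sampled at 30–180 min with replacement. Triplicate runs; Papp from ΔQ/Δt, area and C0; efflux ratio derived.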
# P-gp [5] = biological target: P-gp (Homo sapiens, UniProt P08183); assay: Caco-2 transport with P-gp inhibitor Ver; type: in vitro ADME; settings: Ver 100 μmol/L; increase taken to indicate a substrate of P-gp
# Sequence of P-gp (Homo sapiens, UniProt P08183) (P08183 whole entry): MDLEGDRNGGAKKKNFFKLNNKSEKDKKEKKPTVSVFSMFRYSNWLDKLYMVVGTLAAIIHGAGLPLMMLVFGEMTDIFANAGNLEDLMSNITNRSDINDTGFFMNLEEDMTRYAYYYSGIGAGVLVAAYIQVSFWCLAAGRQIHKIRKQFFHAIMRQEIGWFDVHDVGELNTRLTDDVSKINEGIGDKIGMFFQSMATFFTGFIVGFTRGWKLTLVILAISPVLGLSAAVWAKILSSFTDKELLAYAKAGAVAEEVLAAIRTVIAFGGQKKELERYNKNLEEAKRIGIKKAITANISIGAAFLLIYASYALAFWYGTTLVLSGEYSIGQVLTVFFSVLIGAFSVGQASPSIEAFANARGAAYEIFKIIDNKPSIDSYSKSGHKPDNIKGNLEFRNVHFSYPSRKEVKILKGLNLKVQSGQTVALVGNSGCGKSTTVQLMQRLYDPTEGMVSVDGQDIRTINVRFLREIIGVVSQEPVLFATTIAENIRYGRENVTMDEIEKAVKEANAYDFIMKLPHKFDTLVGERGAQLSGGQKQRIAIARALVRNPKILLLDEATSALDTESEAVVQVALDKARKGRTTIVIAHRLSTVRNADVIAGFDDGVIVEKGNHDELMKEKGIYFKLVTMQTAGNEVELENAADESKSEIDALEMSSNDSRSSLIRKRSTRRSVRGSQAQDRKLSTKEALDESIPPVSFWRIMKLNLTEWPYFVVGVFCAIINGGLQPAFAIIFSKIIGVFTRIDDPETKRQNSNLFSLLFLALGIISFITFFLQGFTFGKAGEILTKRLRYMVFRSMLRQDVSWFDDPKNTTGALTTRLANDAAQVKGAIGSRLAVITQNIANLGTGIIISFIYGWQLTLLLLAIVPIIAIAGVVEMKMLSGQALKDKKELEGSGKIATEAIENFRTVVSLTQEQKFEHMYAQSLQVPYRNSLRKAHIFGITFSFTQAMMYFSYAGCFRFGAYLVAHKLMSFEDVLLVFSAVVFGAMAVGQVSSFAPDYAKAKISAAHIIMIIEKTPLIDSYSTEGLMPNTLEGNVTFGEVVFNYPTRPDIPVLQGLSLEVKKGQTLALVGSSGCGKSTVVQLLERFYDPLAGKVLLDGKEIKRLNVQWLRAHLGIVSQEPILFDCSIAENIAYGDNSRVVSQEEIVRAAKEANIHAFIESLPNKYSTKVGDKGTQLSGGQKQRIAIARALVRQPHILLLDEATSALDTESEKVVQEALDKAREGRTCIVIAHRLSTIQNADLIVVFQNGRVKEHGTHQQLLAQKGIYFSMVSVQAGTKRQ
# Procedure, shortened: (§1)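 Bidirectional transport across 21-day Caco-2 monolayers (TEER >300 Ω·cm2) in pH 7.4 HBSS. Free or liposomal test compound at 2.5, 5, 10 μg/mL, with efflux inhibitor added: verapamil 100 μmol/L (P-gp), indomethacin 200 μmol/L (MRP2) or reserpine 50 μmol/L (BCRP). Receiver sampled at 30–180 min with replacement. Triplicate runs; Papp from ΔQ/Δt, area and C0.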
# MRP2 [6] = biological target: MRP2 (Homo sapiens, UniProt Q92887); assay: Caco-2 transport with MRP2 inhibitor Indo; type: in vitro ADME; settings: Indo 200 μmol/L; increase taken to indicate a substrate of MRP2
# Sequence of MRP2 (Homo sapiens, UniProt Q92887) (Q92887 whole entry): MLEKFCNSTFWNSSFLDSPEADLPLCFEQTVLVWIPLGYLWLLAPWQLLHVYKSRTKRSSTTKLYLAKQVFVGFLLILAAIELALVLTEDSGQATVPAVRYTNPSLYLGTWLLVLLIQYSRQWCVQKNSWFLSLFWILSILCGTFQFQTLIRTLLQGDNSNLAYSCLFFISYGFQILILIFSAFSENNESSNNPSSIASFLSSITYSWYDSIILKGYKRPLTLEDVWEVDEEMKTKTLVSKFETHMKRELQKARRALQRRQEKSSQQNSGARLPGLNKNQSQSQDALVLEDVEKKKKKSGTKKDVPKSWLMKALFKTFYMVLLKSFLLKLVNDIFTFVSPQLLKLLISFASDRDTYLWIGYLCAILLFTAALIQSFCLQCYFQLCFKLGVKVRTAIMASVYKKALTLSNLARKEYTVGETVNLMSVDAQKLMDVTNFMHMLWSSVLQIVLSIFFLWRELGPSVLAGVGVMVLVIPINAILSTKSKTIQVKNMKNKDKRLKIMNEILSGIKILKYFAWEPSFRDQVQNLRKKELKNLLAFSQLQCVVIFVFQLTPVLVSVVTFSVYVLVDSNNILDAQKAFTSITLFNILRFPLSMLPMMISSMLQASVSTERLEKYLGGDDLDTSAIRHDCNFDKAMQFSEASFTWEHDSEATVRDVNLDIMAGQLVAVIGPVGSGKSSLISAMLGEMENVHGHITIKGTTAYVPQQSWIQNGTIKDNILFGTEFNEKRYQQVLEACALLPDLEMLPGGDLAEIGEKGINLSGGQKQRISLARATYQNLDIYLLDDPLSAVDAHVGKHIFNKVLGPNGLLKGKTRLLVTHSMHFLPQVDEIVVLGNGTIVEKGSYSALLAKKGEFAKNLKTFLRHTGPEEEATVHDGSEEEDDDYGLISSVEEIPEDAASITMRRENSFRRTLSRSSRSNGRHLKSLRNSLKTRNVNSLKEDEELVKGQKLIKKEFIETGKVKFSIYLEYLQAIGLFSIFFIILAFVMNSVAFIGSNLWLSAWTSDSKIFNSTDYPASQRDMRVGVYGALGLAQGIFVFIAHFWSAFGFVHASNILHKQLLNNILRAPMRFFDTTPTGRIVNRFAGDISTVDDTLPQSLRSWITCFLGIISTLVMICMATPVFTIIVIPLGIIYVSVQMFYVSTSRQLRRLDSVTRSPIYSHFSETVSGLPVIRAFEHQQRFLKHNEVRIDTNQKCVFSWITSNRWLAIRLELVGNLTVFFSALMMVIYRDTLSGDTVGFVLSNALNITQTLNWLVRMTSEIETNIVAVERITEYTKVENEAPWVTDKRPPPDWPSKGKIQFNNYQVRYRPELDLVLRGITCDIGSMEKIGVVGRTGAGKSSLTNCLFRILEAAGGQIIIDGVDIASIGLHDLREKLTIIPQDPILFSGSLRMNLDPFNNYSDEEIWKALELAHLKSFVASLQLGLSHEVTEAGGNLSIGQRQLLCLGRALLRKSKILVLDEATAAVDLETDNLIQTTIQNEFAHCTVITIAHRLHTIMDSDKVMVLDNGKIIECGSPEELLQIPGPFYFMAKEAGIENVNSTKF
# Procedure, shortened: as §1
# BCRP [7] = biological target: T2, BCRP (Homo sapiens, UniProt Q9UNQ0); assay: Caco-2 transport with BCRP inhibitor Res; type: in vitro ADME; settings: Res 50 μmol/L; increase taken to indicate a substrate of BCRP
# T2 sequence (Q9UNQ0 1-655): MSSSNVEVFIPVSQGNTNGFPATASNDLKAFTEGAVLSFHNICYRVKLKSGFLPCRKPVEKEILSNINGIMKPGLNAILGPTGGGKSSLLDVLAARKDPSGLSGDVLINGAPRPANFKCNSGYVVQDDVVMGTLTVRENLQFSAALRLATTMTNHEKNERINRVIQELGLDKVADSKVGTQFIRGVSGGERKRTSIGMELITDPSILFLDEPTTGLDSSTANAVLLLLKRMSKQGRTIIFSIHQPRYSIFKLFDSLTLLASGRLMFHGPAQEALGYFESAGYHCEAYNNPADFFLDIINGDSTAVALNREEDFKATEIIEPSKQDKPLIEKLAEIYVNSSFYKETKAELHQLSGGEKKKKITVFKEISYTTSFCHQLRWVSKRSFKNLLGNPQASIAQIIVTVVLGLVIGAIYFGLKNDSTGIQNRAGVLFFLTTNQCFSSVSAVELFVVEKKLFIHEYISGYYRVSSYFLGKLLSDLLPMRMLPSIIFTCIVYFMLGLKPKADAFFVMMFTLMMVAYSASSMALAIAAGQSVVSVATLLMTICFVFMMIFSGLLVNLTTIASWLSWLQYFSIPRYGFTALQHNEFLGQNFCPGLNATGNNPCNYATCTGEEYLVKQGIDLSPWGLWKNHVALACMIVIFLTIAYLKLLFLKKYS
# Procedure, shortened: as §1
# [8] = RAW264.7 cell viability, MTT assay; type: cell-based; settings: mouse, RAW 264.7 macrophages
# Procedure, shortened: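 Log-phase RAW264.7 macrophages seeded at 10,000/well in 96-well plates and grown 24 h. Treated for 24 h with graded concentrations of free or liposomal test compound, 6 replicate wells per group. Then 0.5% MTT added for 4 h, formazan dissolved in DMSO, absorbance read at 490 nm.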
# [9] = tested on: RAW264.7 macrophages stimulated by LPS; assay: NO release and ELISA of TNF-α, IL-6 and IL-10 in LPS-stimulated RAW264.7; type: cell-based, mouse; settings: LPS 1 µg/mL, paeonol 5 μg/mL, Pae-Lips 2.5, 5, 10 μg/mL
# Procedure, shortened: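 RAW264.7 cells (DMEM, 20% FBS, 37°C, 5% CO2) seeded at 15,000/well and grown 24 h. Pretreated 2 h with free test compound (5 μg/mL final) or liposomes (2.5, 5, 10 μg/mL final). Then stimulated with LPS 1 µg/mL final (unstimulated control kept) for 20 h. Supernatant NO measured by kit; IL-6, TNF-α and IL-10 by ELISA.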
# P-gp [10] = assay: SPIP with P-gp inhibitor verapamil; settings: Ver 100 μmol/L; increase taken to indicate a substrate of P-gp
# UC induced by DSS = assay: DSS colitis: histological examination of colon; type: in vivo, Balb/c mice; settings: SASP 500 mg/kg; Pae-Lips-H 400 mg/kg
# Procedure, shortened: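 Male Balb/c mice (10 weeks, n = 6/group) given 3% (w/v) DSS in drinking water for 7 days. Dosed by gavage twice daily, suspended in 0.5% CMC-Na. Distal colon (~2 cm) fixed in 10% formaldehyde and HE-stained. Scored for mucosal inflammation severity, lesion extent and crypt damage.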
smiles,measurement,setting,value
"COc1ccc(C(C)=O)c(O)c1 [Paeonol, 2’-hydroxy-4’-methoxyacetophenone]",cumulative release percentage (P%),In vitro drug release,36.05 ± 2.94%
same,Papp values at different concentrations,[1],no significant difference
same,Papp in each intestinal segment after adding Indo,MRP2 [2],significantly increased
same,Papp in each intestinal segment after adding Res,BCRP [3],significantly increased
same,Caco-2 cell viability,Caco-2 cells; concentration exceeds 10 μg/mL,significantly reduced
same,survival rate of Caco-2 cells,"Caco-2 cells; within 10 μg/mL, 4 hours",greater than 90%
same,"Papp A→B at 180 min, 2.5 μg/mL",[4],3.25 ± 0.32 ×10⁻⁶ cm/s
same,"Papp A→B at 180 min, 5 μg/mL",[4],3.62 ± 0.13 ×10⁻⁶ cm/s
same,"Papp A→B at 180 min, 10 μg/mL",[4],3.65 ± 0.52 ×10⁻⁶ cm/s
same,"Papp B→A at 180 min, 2.5 μg/mL",[4],4.17 ± 0.22 ×10⁻⁶ cm/s
same,"Papp B→A at 180 min, 5 μg/mL",[4],5.19 ± 0.3 ×10⁻⁶ cm/s
same,"Papp B→A at 180 min, 10 μg/mL",[4],5.32 ± 0.67 ×10⁻⁶ cm/s
same,Papp value (AP-BL) with Ver,P-gp [5],significantly increased
same,Papp value (AP-BL) with Indo,MRP2 [6],significantly increased
same,Papp value (AP-BL) with Res,BCRP [7],significantly increased
same,"viability at 24 h, 5 μg/mL",[8],> 80%
same,IL-10 level vs LPS group,[9],increased
same,IL-6 level vs LPS group,[9]; p < 0.05,decreased
same,NO level vs LPS group,[9]; p < 0.05,decreased
same,TNF-α level vs LPS group,[9]; p < 0.05,decreased
same,Papp in each intestinal segment after adding Ver,P-gp [10],significantly increased
O=C(O)c1cc(/N=N/c2ccc(S(=O)(=O)Nc3ccccn3)cc2)ccc1O [SASP],colon histopathology finding,UC induced by DSS,no obvious lesions
